In assay [1] the test system is Trichomonas vaginalis. Briefly: Induction of striking morphological alteration in Trichomonas vaginalis TV-VP60 assessed as loss of original shape of parasites with some fissures on the surface at 250 uM by scanning electron microscopic analysis. Conditions: TDE = time-dependent effect. Format: functional, organism-based. In outline: (§1)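 Surface morphology of TV-VP60 trophozoites exposed to 250 µM for 6 h and 24 h was examined by scanning electron microscopy.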

Assay [2] relates to Trichomonas vaginalis. Briefly: Growth inhibition of Trichomonas vaginalis TV-VP60 at 250 uM using initial inoculum of 5 x 10^5 trophozoites/mL. In kind it is functional, organism-based.
Assay [3] deals with Trichomonas vaginalis. Briefly: Induction of striking morphological alteration in Trichomonas vaginalis TV-VP60 assessed as change in intracellular localization of hydrogenosomes at 250 uM after 6 to 24 hrs by transmission electron microscopic analysis. Format: functional, organism-based.
The test system of assay [4] is Trichomonas vaginalis. Briefly: Induction of vacuolization formation in Trichomonas vaginalis TV-VP60 at 250 uM after 6 to 24 hrs by flow cytometry. Format: functional, organism-based. In outline:
(§2)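 TV-VP60 trophozoites exposed to 250 µM for 6 h and 24 h. Cell size and granularity were read by flow cytometry, with granularity taken as the vacuolization rate.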

In assay [5] the test system is Trichomonas vaginalis. Briefly: Induction of striking morphological alteration in Trichomonas vaginalis TV-VP60 assessed as pseudocysts at flagella internalization stage at 5 uM after 24 hrs by scanning electron microscopic analysis. Format: functional, organism-based.
Assay [6] has as its system Trichomonas vaginalis. Briefly: Induction of striking morphological alteration in Trichomonas vaginalis TV-VP60 assessed as effect on endoplasmic reticulum at 250 uM after 6 hrs by transmission electron microscopic analysis. Format: functional, organism-based.
The subject of assay [7] is Trichomonas vaginalis. The assay is described as follows: Induction of striking morphological alteration in Trichomonas vaginalis TV-VP60 assessed as abnormal shape of nucleus at 250 uM after 24 hrs by transmission electron microscopic analysis. In kind it is functional, organism-based.
Assay [8] relates to Trichomonas vaginalis. Briefly: Induction of striking morphological alteration in Trichomonas vaginalis TV-VP60 assessed as large peripheral vacuoles between plasma membrane and cytoplasm at 250 uM after 24 hrs by transmission electron microscopic analysis. Format: functional, organism-based.
Assay [9] concerns Trichomonas vaginalis. Briefly: Cytotoxicity against Trichomonas vaginalis TV-VP60 at 2.5 uM to 1 mM after 24 hrs by trypan blue exclusion assay. In kind it is functional, organism-based. In outline: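 Dose-response run on 5.0 × 10^5 TV-VP60 trophozoites/mL (fresh clinical isolate), concentrations 2.5 to 1000 µM, 24 h exposure, viable trophozoites counted. Vehicle control included; metronidazole 50 µM used as positive control.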

Assay [10] has as its system Trichomonas vaginalis. Briefly: Induction of apoptosis in Trichomonas vaginalis TV-VP60 assessed as formation of apoptotic bodies at 250 uM after 6 to 24 hrs by flow cytometry. Format: functional, organism-based.
Assay [11] deals with Trichomonas vaginalis. The assay is described as follows: Cell cycle arrest in Trichomonas vaginalis TV-VP60 assessed as accumulation at S phase at 250 uM after 24 hrs using Annexin V FITC and propidium iodide staining by flow cytometry relative to control. In kind it is functional. In outline:
(§3)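 TV-VP60 trophozoites (fresh clinical isolate) exposed to 250 µM for 6 h or 24 h; cell-cycle distribution measured by flow cytometry and compared with untreated trophozoites.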

Assay [12] has as its system Trichomonas vaginalis. Briefly: Cell cycle arrest in Trichomonas vaginalis TV-VP60 assessed as accumulation at G2 phase at 250 uM after 6 hrs using Annexin V FITC and propidium iodide staining by flow cytometry relative to control. In kind it is functional. In outline: as §3
(In general: In flow cytometry, cells or beads pass a laser one at a time.)

In assay [13] the test system is Trichomonas vaginalis. Briefly: Cell cycle arrest in Trichomonas vaginalis TV-VP60 assessed as accumulation at G2 phase at 250 uM after 24 hrs using Annexin V FITC and propidium iodide staining by flow cytometry relative to control. Format: functional. In outline:
as §3

Assay [14] deals with Trichomonas vaginalis. The assay is described as follows: Cell cycle arrest in Trichomonas vaginalis TV-VP60 assessed as accumulation at S phase at 250 uM after 6 hrs using Annexin V FITC and propidium iodide staining by flow cytometry relative to control. Format: functional. In outline:
as §3

Assay [15] deals with Trichomonas vaginalis. The assay is described as follows: Induction of striking morphological alteration in Trichomonas vaginalis TV-VP60 assessed as change in size of hydrogenosomes at 250 uM after 6 to 24 hrs by transmission electron microscopic analysis. Format: functional, organism-based.
For assay [16], the system named is Trichomonas vaginalis. The assay is described as follows: Induction of striking morphological alteration in Trichomonas vaginalis TV-VP60 assessed as degenerated cytoplasm matrix at 250 uM after 24 hrs by transmission electron microscopic analysis. In kind it is functional, organism-based.
The test system of assay [17] is Trichomonas vaginalis. The assay is described as follows: Induction of striking morphological alteration in Trichomonas vaginalis TV-VP60 assessed as loss of original shape of parasites with some fissures on the surface at 250 uM after 6 hrs by scanning electron microscopic analysis. In kind it is functional, organism-based. In outline:
as §1

Assay [18] relates to Trichomonas vaginalis. Briefly: Induction of striking morphological alteration in Trichomonas vaginalis TV-VP60 assessed as hydrogenosomes on autophagic vacuoles at 250 uM after 24 hrs by transmission electron microscopic analysis. In kind it is functional, organism-based.
The subject of assay [19] is Trichomonas vaginalis. Briefly: Growth inhibition of Trichomonas vaginalis TV-VP60 at 250 uM using initial inoculum of 1.0 x 10^5 trophozoites/mL. In kind it is functional, organism-based. In outline:
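Kinetic growth curve of TV-VP60 trophozoites with 250 µM present, starting from initial inocula of 1.0 × 10^5 or 5.0 × 10^4 trophozoites/mL. Untreated parasites served as control.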

Assay [20] concerns Trichomonas vaginalis. The assay is described as follows: Induction of striking morphological alteration in Trichomonas vaginalis TV-VP60 assessed as formation of multinucleated cells at 250 uM after 24 hrs by transmission electron microscopic analysis. In kind it is functional, organism-based.
Assay [21] relates to Trichomonas vaginalis. Briefly: Growth inhibition of Trichomonas vaginalis TV-VP60 at 250 uM treated followed by washout measured after 12 hrs growth period. In kind it is functional, organism-based. In outline:
(§4)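 TV-VP60 trophozoites treated with 250 µM for 12 or 24 h, centrifuged, and the pellet reinoculated into fresh medium without alkaloid. Growth was then followed as a kinetic curve. Untreated trophozoites went through the same procedure for comparison.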

Assay [22] deals with Trichomonas vaginalis. Briefly: Growth inhibition of Trichomonas vaginalis TV-VP60 at 250 uM treated followed by washout measured after 48 hrs growth period. Format: functional, organism-based. In outline:
as §4

Assay [23] relates to Trichomonas vaginalis. The assay is described as follows: Induction of striking morphological alteration in Trichomonas vaginalis TV-VP60 assessed as striate vacuolization close to nucleus at 250 uM after 24 hrs by transmission electron microscopic analysis. Format: functional, organism-based.
Assay [24] relates to Trichomonas vaginalis. Briefly: Induction of striking morphological alteration in Trichomonas vaginalis TV-VP60 assessed as elongated nucleus at 250 uM after 24 hrs by transmission electron microscopic analysis. Format: functional, organism-based.
The subject of assay [25] is Trichomonas vaginalis. Briefly: Induction of apoptosis in Trichomonas vaginalis TV-VP60 assessed as DNA fragmentation at 250 uM after 6 to 24 hrs by agarose gel electrophoresis. In kind it is functional, organism-based. In outline: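 Genomic DNA from TV-VP60 trophozoites treated with 250 µM for 6 h and 24 h was analysed by electrophoresis alongside untreated parasites.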

Assay [26] deals with Trichomonas vaginalis. The assay is described as follows: Induction of striking morphological alteration in Trichomonas vaginalis TV-VP60 assessed as effect on golgi apparatus at 250 uM after 6 hrs by transmission electron microscopic analysis. In kind it is functional, organism-based.
The test system of assay [27] is Trichomonas vaginalis. The assay is described as follows: Cell cycle arrest in Trichomonas vaginalis TV-VP60 assessed as accumulation at G1 phase at 250 uM after 24 hrs using Annexin V FITC and propidium iodide staining by flow cytometry relative to control. Format: functional. In outline: as §3
The test system of assay [28] is Trichomonas vaginalis. Briefly: Induction of striking morphological alteration in Trichomonas vaginalis TV-VP60 assessed as loss of original shape of parasites with some fissures on the surface at 250 uM after 24 hrs by scanning electron microscopic analysis. Format: functional, organism-based. In outline: as §1
Assay [29] relates to Trichomonas vaginalis. Briefly: Induction of phosphatidylserine exposure in Trichomonas vaginalis TV-VP60 at 250 uM after 6 to 24 hrs by Annexin V-FITC staining. Format: functional, organism-based.
Assay [30] deals with Trichomonas vaginalis. Briefly: Cell cycle arrest in Trichomonas vaginalis TV-VP60 assessed as accumulation at G1 phase at 250 uM after 6 hrs using Annexin V FITC and propidium iodide staining by flow cytometry relative to control. Format: functional. In outline:
as §3

In assay [31] the test system is Trichomonas vaginalis. Briefly: Induction of striking morphological alteration in Trichomonas vaginalis TV-VP60 assessed as change in shape of hydrogenosomes at 250 uM after 6 to 24 hrs by transmission electron microscopic analysis. Format: functional, organism-based.
In assay [32] the test system is Trichomonas vaginalis. Briefly: Effect on alteration in size of trophozoites in Trichomonas vaginalis TV-VP60 at 250 uM after 6 to 24 hrs by flow cytometry. Format: functional, organism-based. In outline: as §2
Assay [33] deals with Trichomonas vaginalis. The assay is described as follows: Cytotoxicity against Trichomonas vaginalis TV-VP60 at 50 uM after 24 hrs by trypan blue exclusion assay. Format: functional.

The source made the active and inactive calls. The rule behind the calls is not given here.

`COc1c2c(cc3c1C(=O)O[C@H]1[C@@H]3[C@H]3C(=C[C@@H]1O)CCN3C)OCO2` [CANDIMINE]: the Activity result was “tde” with Trichomonas vaginalis [1]; 19.49% in the assay with Trichomonas vaginalis [11]; 44.2% in the assay on Trichomonas vaginalis [12]; 58.97% in the assay on Trichomonas vaginalis [13]; 19.89% in the assay with Trichomonas vaginalis [14]; 22.66% in the assay on Trichomonas vaginalis [27]. The Activity with Trichomonas vaginalis [30] was 34.39%. For the same compound, the “growth inhibition (GI)” value with Trichomonas vaginalis [2] and with Trichomonas vaginalis [19] was “Active” throughout. Moreover, the result in the assay with Trichomonas vaginalis [3], in the assay with Trichomonas vaginalis [4], with Trichomonas vaginalis [5], in the assay on Trichomonas vaginalis [7], in the assay on Trichomonas vaginalis [8] and with Trichomonas vaginalis [9] was Active. In addition, the result with Trichomonas vaginalis [15], in the assay on Trichomonas vaginalis [17], with Trichomonas vaginalis [18], in the assay on Trichomonas vaginalis [23], in the assay with Trichomonas vaginalis [24] and with Trichomonas vaginalis [28] was Active. In the assay with Trichomonas vaginalis [31], the outcome was Active. Also, the result in the assay with Trichomonas vaginalis [6], in the assay on Trichomonas vaginalis [10], with Trichomonas vaginalis [16], with Trichomonas vaginalis [20], in the assay on Trichomonas vaginalis [25] and with Trichomonas vaginalis [26] was inactive. Moreover, the result in the assay with Trichomonas vaginalis [29] and with Trichomonas vaginalis [32] was inactive. Further, the “growth inhibition (GI)” value in the assay on Trichomonas vaginalis [21] and with Trichomonas vaginalis [22] was “inactive” throughout.

Compound `Cc1ncc([N+](=O)[O-])n1CCO` [METRONIDAZOLE] yielded an Activity in the assay with Trichomonas vaginalis [33] of 100%.
